The subject of one test is Bacillus cereus. The test can be described thus: Antibacterial activity against Bacillus cereus 702 after 18 hrs by agar-well diffusion method. As to IZ: test concentration or dose not given here. It counts as functional. The procedure, abridged:
(§1)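 Microorganisms flood-inoculated onto the surface of Mueller-Hinton agar or Sabouraud dextrose agar, then dried. 5 mm diameter wells cut into the agar with a sterile cork-borer.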
Background: Agar diffusion results depend on both activity and mobility in agar.

Another test relates to Klebsiella aerogenes. Briefly: Antibacterial activity against Enterobacter aerogenes ATCC 13048 after 18 hrs by agar-well diffusion method. As to IZ: test concentration or dose not given here. It counts as functional. The procedure, abridged: as §1
A further test relates to Candida albicans. Briefly: Antifungal activity against Candida albicans ATCC 60193 after 18 hrs by agar-well diffusion method. The class given is functional. Summed up:
(§2)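 Yeast flood-inoculated onto Sabouraud dextrose agar and dried. Five-millimetre wells were cut with a sterile cork-borer, and test substance was delivered into each well.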

Test [1] relates to Yersinia pseudotuberculosis. The test can be described thus: Antibacterial activity against Yersinia pseudotuberculosis ATCC 911 after 18 hrs by agar-well diffusion method. It counts as functional. Summed up:
(§3)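 Organisms flood-inoculated onto the agar surface and dried. Five-millimetre wells were cut with a sterile cork-borer, and test substance was delivered into each well.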

In the next test the test system is Staphylococcus aureus. The test can be described thus: Antibacterial activity against Staphylococcus aureus ATCC 25923 after 18 hrs by agar-well diffusion method. As to IZ: test concentration or dose not given here. The class given is functional. The procedure, abridged: as §1
In a further test the test system is Saccharomyces cerevisiae. The test can be described thus: Antifungal activity against Saccharomyces cerevisiae RSKK 251 after 18 hrs by agar-well diffusion method. It counts as functional. Summed up:
as §3

A further test has as its system Enterococcus faecalis. Briefly: Antibacterial activity against Enterococcus faecalis ATCC 29212 after 18 hrs by agar-well diffusion method. As to IZ: test concentration or dose not given here. The class given is functional. Summed up:
as §1

Test [2] deals with Mycolicibacterium smegmatis. The test can be described thus: Antibacterial activity against Mycobacterium smegmatis ATCC 607 after 18 hrs by agar-well diffusion method. As to IZ: test concentration or dose not given here. It counts as functional. Summed up: as §1
The next test deals with Candida tropicalis. The test can be described thus: Antifungal activity against Candida tropicalis ATCC 13803 after 18 hrs by agar-well diffusion method. It counts as functional. The procedure, abridged:
as §2

A further test deals with Aspergillus niger. Briefly: Antifungal activity against Aspergillus niger RSKK 4017 after 18 hrs by agar-well diffusion method. The class given is functional, organism-based. The procedure, abridged: as §1
Another test has as its system Escherichia coli. The test can be described thus: Antibacterial activity against Escherichia coli ATCC 25922 after 18 hrs by agar-well diffusion method. As to IZ: test concentration or dose not given here. It counts as functional. Summed up:
as §1

Another test concerns Pseudomonas aeruginosa. The test can be described thus: Antibacterial activity against Pseudomonas aeruginosa ATCC 43288 after 18 hrs by agar-well diffusion method. As to IZ: test concentration or dose not given here. It counts as functional. The procedure, abridged:
as §1

The source made the active and inactive calls. The rule behind the calls is not given here. Some results are limits rather than exact numbers.

Consider `Cc1c(-n2c(Cc3ccc(Cl)cc3)nn(CC(=O)NNC(=S)NCc3ccccc3)c2=O)c(=O)n(-c2ccccc2)n1C`, for which the “inhibition zone (IZ)” value in the test on Bacillus cereus came out at 10 mm; with Klebsiella aerogenes, 10 mm; in [1], 10 mm; in the test with Staphylococcus aureus, 10 mm; with Enterococcus faecalis, 8 mm; in test [2], 15 mm. The “inhibition zone (IZ)” value in the test on Escherichia coli was determined as 15 mm; in the test on Pseudomonas aeruginosa, 10 mm. Besides, the outcome in the test on Candida albicans, in the test with Saccharomyces cerevisiae, in the test with Candida tropicalis and with Aspergillus niger was Active.

Consider `Cc1c(-n2c(Cc3ccc(Cl)cc3)nn(CC(=O)N/N=c3/scc(-c4ccc(Cl)cc4)n3-c3ccccc3)c2=O)c(=O)n(-c2ccccc2)n1C`, for which the result in the test with Bacillus cereus, with Klebsiella aerogenes, in the test with Candida albicans, with Staphylococcus aureus, in the test on Saccharomyces cerevisiae and in the test with Enterococcus faecalis was Active. For the same compound, the outcome with Candida tropicalis, in the test on Aspergillus niger and in the test on Pseudomonas aeruginosa was Active. The entries for the “inhibition zone (IZ)” value (in test [1]; in [2]; with Escherichia coli) were 12 mm, 10 mm and 15 mm, respectively.

On to `Cc1c(-n2c(Cc3ccc(Cl)cc3)nn(Cc3nnc(S)n3Cc3ccccc3)c2=O)c(=O)n(-c2ccccc2)n1C`, for which the “inhibition zone (IZ)” value in the test on Bacillus cereus came out at 30 mm; in the test with Klebsiella aerogenes, 30 mm; in [1], 30 mm; in the test on Staphylococcus aureus, 30 mm; in the test with Enterococcus faecalis, 28 mm; in test [2] it was 33 mm. In addition, the figures for the “inhibition zone (IZ)” value in the test on Escherichia coli and with Pseudomonas aeruginosa were 35 mm and 30 mm, respectively. In addition, the result in the test with Candida albicans, in the test with Saccharomyces cerevisiae, with Candida tropicalis and in the test with Aspergillus niger was Active.

With `Cc1c(-n2c(Cc3ccc(Cl)cc3)nn(CC(=O)NN)c2=O)c(=O)n(-c2ccccc2)n1C`, the outcome (in the test with Bacillus cereus; in the test on Klebsiella aerogenes; with Candida albicans; in [1]; in the test with Staphylococcus aureus; in the test with Saccharomyces cerevisiae) was Active. The result (in the test with Enterococcus faecalis; in test [2]; in the test on Candida tropicalis; with Aspergillus niger; in the test with Escherichia coli; in the test on Pseudomonas aeruginosa) was Active.

For the compound `OC(Cn1cncn1)(Cn1cncn1)c1ccc(F)cc1F` [FLUCONAZOLE], the “inhibition zone (IZ)” value in the test with Candida albicans was 25 mm; in the test on Saccharomyces cerevisiae, above 25 mm; in the test with Candida tropicalis, 25 mm.

Regarding `Cc1c(-n2c(Cc3ccc(Cl)cc3)nn(Cc3nnc(Nc4ccc(F)cc4)s3)c2=O)c(=O)n(-c2ccccc2)n1C`, the result in the test with Bacillus cereus, in the test with Candida albicans, in the test with Staphylococcus aureus, in the test on Saccharomyces cerevisiae, with Enterococcus faecalis and in the test with Candida tropicalis was Active. Also, the result with Aspergillus niger was Active. Also, the “inhibition zone (IZ)” value in the test with Klebsiella aerogenes is 25 mm; in [1], 25 mm; in [2], 25 mm; in the test with Escherichia coli, 20 mm; in the test on Pseudomonas aeruginosa it was 20 mm.

Turning to `Cc1c(-n2c(Cc3ccc(Cl)cc3)nn(Cc3nnc(Nc4ccccc4)s3)c2=O)c(=O)n(-c2ccccc2)n1C`, the outcome with Bacillus cereus, with Candida albicans, in the test with Staphylococcus aureus, in the test with Saccharomyces cerevisiae, with Enterococcus faecalis and in the test on Candida tropicalis was Active. Further, the result in the test on Aspergillus niger was Active. For the same compound, the “inhibition zone (IZ)” value in the test on Klebsiella aerogenes is given as 25 mm; in test [1] it was 25 mm; in test [2] it was 25 mm; with Escherichia coli, 25 mm; in the test on Pseudomonas aeruginosa, 35 mm.

Take `Cc1c(-n2c(Cc3ccc(Cl)cc3)nn(CC(=O)N/N=c3/scc(-c4ccc([N+](=O)[O-])cc4)n3-c3ccccc3)c2=O)c(=O)n(-c2ccccc2)n1C`: the “inhibition zone (IZ)” value turned out to be 20 mm with Bacillus cereus; 30 mm in test [1]; 30 mm in the test on Staphylococcus aureus; 18 mm with Enterococcus faecalis; 25 mm in test [2]; 15 mm with Escherichia coli. Moreover, the “inhibition zone (IZ)” value in the test on Pseudomonas aeruginosa worked out at 20 mm. In addition, the result in the test with Klebsiella aerogenes, with Candida albicans, in the test with Saccharomyces cerevisiae, in the test with Candida tropicalis and with Aspergillus niger was Active.

Take `Cc1c(-n2c(Cc3ccc(Cl)cc3)n[nH]c2=O)c(=O)n(-c2ccccc2)n1C`: the outcome (with Bacillus cereus; in the test with Klebsiella aerogenes; in the test on Candida albicans; in [1]; with Staphylococcus aureus; with Saccharomyces cerevisiae) was Active. In addition, the outcome (in the test on Enterococcus faecalis; in [2]; with Candida tropicalis; in the test with Aspergillus niger; in the test with Escherichia coli; in the test on Pseudomonas aeruginosa) was Active.

Turning to `CN[C@@H]1[C@H](O[C@H]2[C@H](O[C@H]3[C@H](O)[C@@H](O)[C@H](N=C(N)N)[C@@H](O)[C@@H]3N=C(N)N)O[C@@H](C)[C@]2(O)C=O)O[C@@H](CO)[C@H](O)[C@H]1O` [STREPTOMYCIN], in test [2], the “inhibition zone (IZ)” value is reported as 35 mm.

`Cc1c(-n2c(Cc3ccc(Cl)cc3)nn(CC(=O)NNC(=S)Nc3ccc(F)cc3)c2=O)c(=O)n(-c2ccccc2)n1C`: the “inhibition zone (IZ)” value in the test on Bacillus cereus was found to be 10 mm; in the test on Klebsiella aerogenes, 8 mm; in [1], 10 mm; with Staphylococcus aureus, 10 mm; in the test with Enterococcus faecalis, 8 mm; in test [2], 15 mm. Moreover, the “inhibition zone (IZ)” value in the test with Escherichia coli came to 15 mm; with Pseudomonas aeruginosa it was 10 mm. The result with Candida albicans, with Saccharomyces cerevisiae, with Candida tropicalis and in the test on Aspergillus niger was Active.

Take `Cc1c(-n2c(Cc3ccc(Cl)cc3)nn(CC(=O)NNC(=S)Nc3ccccc3)c2=O)c(=O)n(-c2ccccc2)n1C`: the “inhibition zone (IZ)” value with Bacillus cereus is given as 10 mm; in test [1] it was 8 mm; in the test with Staphylococcus aureus it was 8 mm; with Enterococcus faecalis it was 8 mm; in [2], 10 mm; in the test with Escherichia coli it was 10 mm. Also, in the test with Pseudomonas aeruginosa, the “inhibition zone (IZ)” value amounted to 8 mm. Moreover, the outcome with Klebsiella aerogenes, in the test with Candida albicans, in the test with Saccharomyces cerevisiae, in the test on Candida tropicalis and with Aspergillus niger was Active.

Turning to `CC1(C)S[C@@H]2[C@H](NC(=O)[C@H](N)c3ccccc3)C(=O)N2[C@H]1C(=O)O` [AMPICILLIN], the “inhibition zone (IZ)” value in the test with Bacillus cereus is reported as 15 mm; in the test on Klebsiella aerogenes, 10 mm; in test [1], 18 mm; with Staphylococcus aureus it was 35 mm; in the test on Enterococcus faecalis, 10 mm; in the test with Escherichia coli, 10 mm. Also, in the test on Pseudomonas aeruginosa, the “inhibition zone (IZ)” value worked out at 18 mm.

Turning to `Cc1c(-n2c(Cc3ccc(Cl)cc3)nn(Cc3nnc(S)o3)c2=O)c(=O)n(-c2ccccc2)n1C`, the “inhibition zone (IZ)” value was found to be 30 mm in the test on Bacillus cereus; 30 mm with Klebsiella aerogenes; 30 mm in test [1]; 30 mm in the test with Staphylococcus aureus; 28 mm with Enterococcus faecalis; 38 mm in test [2]. The “inhibition zone (IZ)” value in the test on Escherichia coli is reported as 35 mm; in the test with Pseudomonas aeruginosa, 30 mm. Also, the result with Candida albicans, in the test on Saccharomyces cerevisiae, with Candida tropicalis and in the test with Aspergillus niger was Active.

In the case of `CCOC(=O)Cn1nc(Cc2ccc(Cl)cc2)n(-c2c(C)n(C)n(-c3ccccc3)c2=O)c1=O`, the outcome (with Bacillus cereus; in the test with Klebsiella aerogenes; with Candida albicans; in test [1]; with Staphylococcus aureus; in the test with Saccharomyces cerevisiae) was Active. Besides, the outcome (in the test with Enterococcus faecalis; in [2]; with Candida tropicalis; in the test with Aspergillus niger; in the test with Escherichia coli; in the test with Pseudomonas aeruginosa) was Active.

(Values after ChEMBL document CHEMBL1275269, “Cyclization of some carbothioamide derivatives containing antipyrine and triazole moieties and investigation of their antimicrobial activities” (2010).)
